A short description of data set [1]: Half life in mouse liver microsomes in presence of NADPH. It is filed as ADME, Microsome. The method, boiled down: (§1)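 Liver microsomal stability in mouse and human microsomes with NADPH; half-life in minutes.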
Data set [2] is described as follows: Mutagenicity in Salmonella typhimurium TA98 assessed as induction of >= 2 fold increase in revertant colonies at 1.5 to 1000 ug/well in presence of S9 fraction by Ames test. It is filed as toxicity, subcellular. As to conditions: salmonella enterica subsp. enterica serovar typhimurium. The method, boiled down: (§2)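 Ames test with S. typhimurium TA98 and TA1537, with and without S9 mix. A positive call required a ≥ 2-fold (TA98) or ≥ 3-fold (TA1537) rise in mean revertant colonies over the concurrent negative/solvent control.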
A general note: In the Ames test, an excess of revertant colonies over the control signals mutagenicity.

The test system of data set [3] is Mus musculus. Nature of the data set: Antitumor immunity against mouse SM1 cells implanted in flank of immunocompetent C57BL/6 mouse assessed as increase in ratio of M1/M2 macrophages at 25 mg/kg, ip administered 1 week post-implantation by flow cytometry. It is filed as functional, organism-based. In general terms: A flow cytometer gives signals particle by particle.

A short description of data set [4]: Half life in human liver microsomes in presence of NADPH. The format is ADME, Microsome. The method, boiled down:
as §1
A general note: Liver microsomes are vesicles of endoplasmic reticulum, rich in cytochrome P450 enzymes.

In data set [5] the test system is Mus musculus. Nature of the data set: Antitumor activity against mouse SM1 cells implanted in flank of immunocompetent C57BL/6 mouse assessed as reduction in tumor growth at 25 mg/kg, ip administered 1 week post-implantation measured for 18 days. The format is functional, organism-based. The method in brief:
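SM1 cells passaged in vivo mouse to mouse at least five times; 1.0 × 10^6 cells in 100 µL PBS injected subcutaneously into female C57BL/6 mice 4-6 weeks old, 10 per group. Treatment ip 25 mg/kg or 100 µL PBS vehicle, five days a week until control tumors reached maximum size. Tumor volume from calipers as L × W2/2.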

Data set [6] addresses Histone deacetylase (Mus musculus) (UniProt Q8VH37+Q9Z2V6+Q9Z2V5+O09106+Q8C2B3+P70288+O88895+Q91WA3+Q99N13+Q6NZM9+Q6P3E7). Nature of the data set: Inhibition of HDAC in mouse SM1 cells at 0.1 to 25 uM measured after 1 hr by HDAC-Glo 1/2 luminescent assay. It is filed as cell-based. The method in brief: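 Cells plated at 10,000 per well overnight, then after 24 h treated with compound for 1 h at 37 °C, 5% CO2. HDAC-Glo I/II developer mixed with substrate and added to wells; luminescence read every 2 min for 1 h 15 min.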

A short description of data set [7]: Induction of cell death in mouse SM1 cells at 0.1 to 25 uM. The format is cell-based.
Data set [8] concerns the target T1, Protein deacetylase HDAC6 (Mus musculus) (UniProt Q9Z2V5).
T1 sequence (whole entry): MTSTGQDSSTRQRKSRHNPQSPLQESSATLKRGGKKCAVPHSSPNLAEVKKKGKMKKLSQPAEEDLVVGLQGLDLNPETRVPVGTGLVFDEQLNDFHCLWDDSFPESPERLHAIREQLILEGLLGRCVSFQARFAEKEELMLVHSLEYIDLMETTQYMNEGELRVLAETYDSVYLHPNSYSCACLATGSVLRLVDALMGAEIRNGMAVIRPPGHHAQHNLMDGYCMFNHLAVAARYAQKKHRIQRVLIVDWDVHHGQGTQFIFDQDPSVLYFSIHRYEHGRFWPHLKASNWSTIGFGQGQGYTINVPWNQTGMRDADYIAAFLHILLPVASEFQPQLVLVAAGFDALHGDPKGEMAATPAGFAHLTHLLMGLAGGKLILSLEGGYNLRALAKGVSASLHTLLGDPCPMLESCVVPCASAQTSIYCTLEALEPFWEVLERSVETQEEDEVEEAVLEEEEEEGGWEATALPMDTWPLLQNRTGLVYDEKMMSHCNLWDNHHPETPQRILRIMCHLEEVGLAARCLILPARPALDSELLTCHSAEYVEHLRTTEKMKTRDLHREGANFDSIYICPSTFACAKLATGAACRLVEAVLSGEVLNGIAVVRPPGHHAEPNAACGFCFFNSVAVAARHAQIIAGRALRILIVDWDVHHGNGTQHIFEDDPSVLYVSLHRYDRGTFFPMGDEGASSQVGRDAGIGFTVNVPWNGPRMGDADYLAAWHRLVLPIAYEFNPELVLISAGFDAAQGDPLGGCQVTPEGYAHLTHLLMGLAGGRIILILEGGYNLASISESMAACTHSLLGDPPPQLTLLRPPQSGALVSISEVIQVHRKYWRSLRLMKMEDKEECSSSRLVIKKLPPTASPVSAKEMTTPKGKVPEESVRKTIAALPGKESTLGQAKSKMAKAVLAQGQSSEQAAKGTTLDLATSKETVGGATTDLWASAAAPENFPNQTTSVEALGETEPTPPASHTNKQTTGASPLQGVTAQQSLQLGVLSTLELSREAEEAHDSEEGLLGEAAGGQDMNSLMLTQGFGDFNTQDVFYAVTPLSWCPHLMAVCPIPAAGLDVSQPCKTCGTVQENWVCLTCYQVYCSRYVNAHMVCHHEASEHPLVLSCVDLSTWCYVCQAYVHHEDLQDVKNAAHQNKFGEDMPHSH
Briefly: Inhibition of HDAC6 in mouse SM1 cells assessed as increase in acetylated alpha-tubulin level at 5 to 10 uM after 24 hrs by Western blot analysis. It is filed as cell-based.

Data set [9] can be described thus: Mutagenicity in Salmonella typhimurium TA1537 assessed as induction of >= 3 fold increase in revertant colonies at 1.5 to 1000 ug/well in absence of S9 fraction by Ames test. As to conditions: salmonella enterica subsp. enterica serovar typhimurium. It is filed as toxicity. The method in brief:
as §2

The next data set deals with T-24. Nature of the data set: Induction of cell death in human T24 cells at 0.1 to 25 uM. As to conditions: t-24, 25 µM. It is filed as cell-based.
For data set [10], the target named is T1, Protein deacetylase HDAC6 (Mus musculus). Nature of the data set: Inhibition of HDAC6 in mouse SM1 cells assessed as reduction in IL-6 stimulated PDL1 overexpression at 5 uM pretreated for 1 hr followed by IL-6 stimulation for overnight by western blot analysis. The format is cell-based. The method, boiled down: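 SM1 cells pretreated with 5 µM compound, then IL-6 overnight. Lysed in RIPA buffer with protease and phosphatase inhibitors, sonicated, protein quantified by BCA. Immunoblot for PD-L1 and STAT3 Y705 phosphorylation.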

In data set [11] the target is Voltage-gated inwardly rectifying potassium channel KCNH2 (Homo sapiens, UniProt Q12809). Nature of the data set: Inhibition of human ERG expressed in HEK293 cells by manual-patch clamp assay. It is filed as cell-based.
Data set [12] relates to Mus musculus. Nature of the data set: Antitumor immunity against mouse SM1 cells implanted in flank of immunocompetent C57BL/6 mouse assessed as infiltration of intratumoral CD8+ cells at 25 mg/kg, ip administered 1 week post-implantation by flow cytometry. It is filed as functional, organism-based.
The subject of data set [13] is Mus musculus. Nature of the data set: Antitumor immunity against mouse SM1 cells implanted in flank of immunocompetent C57BL/6 mouse assessed as increase in antitumor M1 macrophages at 25 mg/kg, ip administered 1 week post-implantation by flow cytometry. The format is functional, organism-based.
Data set [14] concerns the target T1, Protein deacetylase HDAC6 (Mus musculus). Nature of the data set: Inhibition of HDAC6 in mouse SM1 cells assessed as reduction in IL-6 stimulated CD274 gene expression at 5 uM pretreated for 1 hr followed by IL-6 stimulation for overnight by qRT-PCR analysis. It is filed as cell-based. The method in brief: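 SM1 cells serum-starved overnight, pretreated 1 h with 5 µM compound, then given recombinant murine IL-6 at 30 ng/mL overnight. Total RNA extracted with Trizol; PD-L1 mRNA measured by qRT-PCR, normalized to GAPDH by the Pfaffl method, in arbitrary units.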

pIC50: −log10 of the molar value. The source made the active and inactive calls. The rule behind the calls is not given here. Where only a bound is given, the exact number is not on record here.

Voltage-gated inwardly rectifying potassium channel KCNH2, sequence (Q12809 whole entry): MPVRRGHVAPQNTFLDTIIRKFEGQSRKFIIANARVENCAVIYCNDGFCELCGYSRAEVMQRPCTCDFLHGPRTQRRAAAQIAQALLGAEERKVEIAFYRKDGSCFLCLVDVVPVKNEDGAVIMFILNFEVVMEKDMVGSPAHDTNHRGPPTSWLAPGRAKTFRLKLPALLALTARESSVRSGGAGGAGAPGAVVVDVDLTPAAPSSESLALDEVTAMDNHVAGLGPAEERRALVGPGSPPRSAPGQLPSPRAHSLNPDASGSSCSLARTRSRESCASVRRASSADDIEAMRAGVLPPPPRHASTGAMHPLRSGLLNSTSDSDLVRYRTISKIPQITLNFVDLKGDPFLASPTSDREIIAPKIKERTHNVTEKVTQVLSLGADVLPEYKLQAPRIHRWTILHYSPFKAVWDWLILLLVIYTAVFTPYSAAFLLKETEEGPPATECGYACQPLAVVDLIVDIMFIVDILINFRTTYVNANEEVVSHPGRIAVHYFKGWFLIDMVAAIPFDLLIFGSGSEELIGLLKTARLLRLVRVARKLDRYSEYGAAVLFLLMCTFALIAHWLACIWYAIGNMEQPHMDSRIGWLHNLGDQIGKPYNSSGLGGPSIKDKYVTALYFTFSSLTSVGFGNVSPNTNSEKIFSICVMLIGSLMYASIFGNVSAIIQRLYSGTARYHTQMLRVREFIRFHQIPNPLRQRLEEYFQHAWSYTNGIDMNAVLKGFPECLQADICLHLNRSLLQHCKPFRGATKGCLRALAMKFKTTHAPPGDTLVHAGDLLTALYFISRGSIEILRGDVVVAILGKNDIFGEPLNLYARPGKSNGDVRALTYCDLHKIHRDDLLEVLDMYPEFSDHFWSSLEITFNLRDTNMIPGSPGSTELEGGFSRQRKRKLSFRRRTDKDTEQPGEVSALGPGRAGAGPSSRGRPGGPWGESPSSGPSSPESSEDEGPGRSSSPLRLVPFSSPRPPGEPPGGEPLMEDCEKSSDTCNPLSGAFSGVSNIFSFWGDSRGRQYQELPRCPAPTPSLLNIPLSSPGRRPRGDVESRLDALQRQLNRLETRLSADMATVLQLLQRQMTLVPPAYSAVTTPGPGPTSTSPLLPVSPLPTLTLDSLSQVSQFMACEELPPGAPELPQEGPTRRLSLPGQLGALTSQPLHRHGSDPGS

As a reminder, the half-life is the time in which the quantity being followed falls by half. Broadly, the pIC50 is the negative decadic logarithm of the IC50, by convention in mol/L. Read a low pIC50 as a high IC50. For `O=C(NCCc1cc(C(=O)NO)no1)c1ccc(Cl)c(Cl)c1`, the half-life in data set [1] is 0.617 h; in [4], 2.25 h. The Activity entry (in [2]; in data set [7]; in data set [9]; with T-24) was “Non-Toxic” throughout. Besides, the result in the data set with Mus musculus [3], in the data set on Mus musculus [12] and with Mus musculus [13] was Active. In addition, the inhibition entry (in the data set on Mus musculus [5]; in [6]; in [8]; in data set [10]; in [14]) was “Active” each time. In addition, in data set [11], the negative-log IC50 (pIC50) was less than 4.52.

Source of the values: ChEMBL document CHEMBL4354804, “Discovery of a New Isoxazole-3-hydroxamate-Based Histone Deacetylase 6 Inhibitor SS-208 with Antitumor Activity in Syngeneic Melanoma Mouse Models” (J Med Chem, 2019).
